The text below walks through data of ChEMBL document CHEMBL4177761, “Highlights of the Structure-Activity Relationships of Benzimidazole Linked Pyrrolidines Leading to the Discovery of the Hepatitis C Virus NS5A Inhibitor Pibrentasvir (ABT-530)” (J Med Chem, 2018).

Positions count from the first letter of the chain named. Converted amounts (≈) assume the structure as drawn. Where only a bound is given, the exact number is not on record here.

Series [1] can be described thus: Intrinsic clearance in human microsomes. It is filed as ADME, Microsome.
Series [2] can be described thus: Solubility of the compound by CLND method. In kind it is physicochemical.
A short description of series [3]: Intrinsic clearance in rat microsomes. It is filed as ADME, Microsome.
The nature of series [4]: AUC (0 to infinity) in mouse at 3 mg/kg, po by LC-MS method. It is filed as ADME, organism-based. The following applies: in vivo. On the set-up: dose 3 mg/kg, route oral, time infinity. Put shortly:
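Single dose, 3 mg/kg, in mouse or rat. IV vehicle: DMSO:Tween 80:PEG-400:D5W 2:5:20:73 (v/v). PO vehicle: Phosol 53 MCT:PEG-400:Poloxamer 124:Cremophor RH40 40:20:20:20 (w/w). Acetonitrile protein precipitation, then LC-MS/MS in negative-ion MRM against an internal standard; LOQ ~20 ng/mL.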

Series [5] addresses T1, Nonstructural protein 5A (Hepatitis C virus) (UniProt Q5L478).
T1 sequence (whole entry): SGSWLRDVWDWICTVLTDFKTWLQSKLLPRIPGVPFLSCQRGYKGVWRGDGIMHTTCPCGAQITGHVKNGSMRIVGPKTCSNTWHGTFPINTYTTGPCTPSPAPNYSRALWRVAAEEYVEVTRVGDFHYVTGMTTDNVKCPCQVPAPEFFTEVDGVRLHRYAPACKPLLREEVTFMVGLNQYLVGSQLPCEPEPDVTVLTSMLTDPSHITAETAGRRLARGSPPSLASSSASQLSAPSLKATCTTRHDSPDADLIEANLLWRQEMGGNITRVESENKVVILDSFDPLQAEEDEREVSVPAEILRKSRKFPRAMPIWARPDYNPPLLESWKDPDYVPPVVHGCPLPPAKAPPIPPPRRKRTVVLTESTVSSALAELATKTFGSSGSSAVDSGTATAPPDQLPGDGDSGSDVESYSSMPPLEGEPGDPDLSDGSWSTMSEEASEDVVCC
Description: Inhibition of NS5A Q30E mutant in HuH7 cell infected HCV genotype 1a H77 assessed as decrease in viral replication after 4 days by luciferase reporter gene assay relative to wild type protein. The settings on record: Hepatitis C virus (isolate H77). Put shortly:
(§1)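 Stable subgenomic luciferase replicons in Huh-7 cells: genotype 1a-H77 carrying NS5A substitutions M28T, Q30E, Q30R, Y93C, Y93H or Y93N, tested alongside the wild-type replicon. Cells are incubated 4 days with compound in DMEM with 5% FBS. Luciferase read-out, EC50 by 4-parameter logistic fit, and fold change versus wild type.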
Background: A reporter such as luciferase makes a cellular process visible.

Series [6] relates to T2, Nonstructural protein 5A (Hepatitis C virus), Q5L478 [Y93N].
T2 sequence (whole entry): T1 sequence (whole entry) with Y93N
Briefly: Inhibition of NS5A Y93N mutant in HuH7 cell infected HCV genotype 1a H77 assessed as decrease in viral replication after 4 days by luciferase reporter gene assay relative to wild type protein. The settings on record: Hepatitis C virus (isolate H77). In short, it runs like this:
as §1

The target in series [7] is T1, Nonstructural protein 5A (Hepatitis C virus). Briefly: Inhibition of NS5A Q30R mutant in HuH7 cell infected HCV genotype 1a H77 assessed as decrease in viral replication after 4 days by luciferase reporter gene assay relative to wild type protein. The settings on record: Hepatitis C virus (isolate H77). Put shortly:
as §1

For series [8], the system named is T3, Nonstructural protein 5A (Hepatitis C virus), Q5L478 [Y93H].
T3 sequence (whole entry): T1 sequence (whole entry) with Y93H
Description: Inhibition of NS5A Y93H mutant in HuH7 cell infected HCV genotype 1b Con1 assessed as decrease in viral replication after 4 days by luciferase reporter gene assay relative to wild type protein. The following applies: Hepatitis C virus (isolate Con1). Put shortly:
(§2)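 Stable subgenomic luciferase replicons in Huh-7 cells: genotype 1b-Con1 carrying NS5A Y93H or Y93N, tested alongside the wild-type replicon. Cells are incubated 4 days with compound in DMEM with 5% FBS. Luciferase read-out, EC50 from a 4-parameter logistic fit, expressed as fold change versus wild type.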

For series [9] the test system is unchanged. Description: Inhibition of NS5A Y93H mutant in HuH7 cell infected HCV genotype 1a H77 assessed as decrease in viral replication after 4 days by luciferase reporter gene assay relative to wild type protein. The following applies: Hepatitis C virus (isolate H77). In short, it runs like this: as §1
Series [10] relates to T4, Nonstructural protein 5A (Hepatitis C virus), Q5L478 [Y93C].
T4 sequence (whole entry): T1 sequence (whole entry) with Y93C
Description: Inhibition of NS5A Y93C mutant in HuH7 cell infected HCV genotype 1a H77 assessed as decrease in viral replication after 4 days by luciferase reporter gene assay relative to wild type protein. The following applies: Hepatitis C virus (isolate H77). In short, it runs like this:
as §1

Series [11] deals with T2, Nonstructural protein 5A (Hepatitis C virus), Q5L478 [Y93N]. Briefly: Inhibition of NS5A Y93N mutant in HuH7 cell infected HCV genotype 1b Con1 assessed as decrease in viral replication after 4 days by luciferase reporter gene assay relative to wild type protein. The settings on record: Hepatitis C virus (isolate Con1). In short, it runs like this:
as §2

The nature of series [12]: Lipophilicity, log D of the compound by HPLC method. It is filed as physicochemical.
In series [13] the target is T1, Nonstructural protein 5A (Hepatitis C virus). Briefly: Inhibition of NS5A M28T mutant in HuH7 cell infected HCV genotype 1a H77 assessed as decrease in viral replication after 4 days by luciferase reporter gene assay relative to wild type protein. The settings on record: Hepatitis C virus (isolate H77). In short, it runs like this: as §1

The CLint scaled is a measure of how fast metabolising enzymes remove a compound, apart from limits set by blood flow. High values mean rapid turnover, low ones slow turnover. By solubility (kinetic) is commonly meant the concentration staying in solution when a stock, usually in DMSO, is diluted into the medium. As a reminder, the AUC(0-inf) is total exposure, with the tail of the curve extrapolated. For `COC(=O)N[C@H](C(=O)N1CCC[C@H]1c1nc2cc([C@H]3CC[C@H](c4ccc5[nH]c([C@@H]6CCCN6C(=O)[C@@H](NC(=O)OC)C(C)C)nc5c4)N3c3cc(F)c(N4CCC(c5ccccc5)CC4)c(F)c3)ccc2[nH]1)C(C)C`, the CLint scaled is under 25 mL/min/kg in [1] and 53.3 mL/min/kg in series [3]. Also, the kinetic solubility in [2] turned out to be 1.1 µM (≈ 1.13 µg/mL). The same compound returned an AUC(0-inf) in [4] of 6830 ng·h/mL.

On to `COC(=O)N[C@H](C(=O)N1CCC[C@H]1c1nc2ccc([C@H]3CC[C@H](c4ccc5nc([C@@H]6CCCN6C(=O)[C@@H](NC(=O)OC)C(C)C)[nH]c5c4)N3c3ccc(-c4ccccc4)cc3)cc2[nH]1)C(C)C`, for which the fold change (FC) in [5] was 47; in series [6], 827; in series [7], 10; in series [8], 1; in [9], 329; in [10], 24. Moreover, in [11], the fold change (FC) was determined as 1.

The term logD denotes lipophilicity at a set pH, counting ionised and neutral species. Low values mean lower lipophilicity, high ones higher lipophilicity. On to `COC(=O)N[C@H](C(=O)N1CCC[C@H]1c1nc2ccc([C@H]3CC[C@H](c4ccc5nc([C@@H]6CCCN6C(=O)[C@@H](NC(=O)OC)C(C)C)[nH]c5c4)N3c3ccc(N4CCC(c5ccccc5)CC4)cc3)cc2[nH]1)C(C)C`, for which the CLint scaled in series [1] is under 25 mL/min/kg; in series [3] it was 46.7 mL/min/kg. In series [2], this compound showed a kinetic solubility of 0.82 µM (≈ 0.813 µg/mL). In [12], the logD was determined as 5.4.

With `COC(=O)N[C@H](C(=O)N1CCC[C@H]1c1nc2cc(F)c([C@H]3CC[C@H](c4cc5[nH]c([C@@H]6CCCN6C(=O)[C@@H](NC(=O)OC)[C@@H](C)OC)nc5cc4F)N3c3cc(F)c(N4CCC(c5ccccc5)CC4)c(F)c3)cc2[nH]1)[C@@H](C)OC`, the fold change (FC) was 2 in series [5]; 5 in series [6]; 1 in series [13]; 1 in series [7]; 1 in [8]; 6 in series [9]. Besides, the fold change (FC) in [10] turned out to be 1; in series [11], 0.3.

Consider `COC(=O)N[C@H](C(=O)N1CCC[C@H]1c1nc2ccc([C@H]3CC[C@H](c4ccc5nc([C@@H]6CCCN6C(=O)[C@@H](NC(=O)OC)C(C)C)[nH]c5c4)N3c3cc(F)c(N4CCC(c5ccc(F)cc5)CC4)c(F)c3)cc2[nH]1)C(C)C`, for which the fold change (FC) in series [5] was 20; in series [6], 25; in series [13], 2; in [7] it was 3; in series [8], 2; in series [9] it was 20. Moreover, in [10], the fold change (FC) came to 3.

Regarding `COC(=O)N[C@H](C(=O)N1CCC[C@H]1c1nc2cc([C@H]3CC[C@H](c4ccc5[nH]c([C@@H]6CCCN6C(=O)[C@@H](NC(=O)OC)C(C)C)nc5c4)N3c3cc(F)c(N4CCC(c5ccc(F)cc5)CC4)c(F)c3)ccc2[nH]1)C(C)C`, the CLint scaled in series [1] was under 25 mL/min/kg; in [3], 53.3 mL/min/kg. In addition, the kinetic solubility in series [2] was 0.9 µM (≈ 0.941 µg/mL). The pH-dependent lipophilicity (logD) in series [12] was 5.8. This compound displayed an AUC(0-inf) in [4] of 4590 ng·h/mL.

As to `COC(=O)N[C@H](C(=O)N1CCC[C@H]1c1nc2ccc([C@H]3CC[C@H](c4ccc5nc([C@@H]6CCCN6C(=O)[C@@H](NC(=O)OC)C(C)C)[nH]c5c4)N3c3ccc(C4CCCCC4)cc3)cc2[nH]1)C(C)C`, the fold change (FC) was over 90 in [5]; over 17 in series [13]; over 30 in series [7]; 1 in series [8]; over 577 in series [9]; over 30 in series [10].

In the case of `COC(=O)N[C@H](C(=O)N1CCC[C@H]1c1nc2cc(F)c([C@H]3CC[C@H](c4cc5[nH]c([C@@H]6CCCN6C(=O)[C@@H](NC(=O)OC)C6CCOCC6)nc5cc4F)N3c3cc(F)c(N4CCC(c5ccccc5)CC4)c(F)c3)cc2[nH]1)C1CCOCC1`, the fold change (FC) was 1 in series [5], 2 in series [6] and 3 in series [9].

As to `COC(=O)N[C@H](C(=O)N1CCC[C@H]1c1nc2cc(F)c([C@H]3CC[C@H](c4cc5[nH]c([C@@H]6CCCN6C(=O)[C@@H](NC(=O)OC)C6CCOCC6)nc5cc4F)N3c3cc(F)c(N4CCC(c5ccc(F)cc5)CC4)c(F)c3)cc2[nH]1)C1CCOCC1`, the fold change (FC) amounted to 1 in series [5], 2 in series [6] and 2 in [9].

As to `COC(=O)N[C@H](C(=O)N1CCC[C@H]1c1nc2ccc([C@H]3CC[C@H](c4ccc5nc([C@@H]6CCCN6C(=O)[C@@H](NC(=O)OC)C(C)C)[nH]c5c4)N3c3ccc(Cl)cc3)cc2[nH]1)C(C)C`, the fold change (FC) in [5] was 83; in series [6], 1160; in series [13], 28; in series [7], 44; in series [8] it was 1; in series [9] it was 670. The fold change (FC) in series [10] came to 22.

Consider `COC(=O)N[C@H](C(=O)N1CCC[C@H]1c1nc2cc([C@H]3CC[C@H](c4ccc5[nH]c([C@@H]6CCCN6C(=O)[C@@H](NC(=O)OC)C(C)C)nc5c4)N3c3cc(F)c(N4CCCCC4)c(F)c3)ccc2[nH]1)C(C)C`, for which the values for the CLint scaled in [1] and in series [3] were 175 mL/min/kg and 187 mL/min/kg, respectively. This compound returned a kinetic solubility in series [2] of 0.7 µM (≈ 0.666 µg/mL). Besides, the fold change (FC) in [5] came out at 134; in [6], 510; in [13], 5; in series [7], 13; in series [8], 1; in series [9], 241. Moreover, the fold change (FC) in [10] was found to be 9. Further, the AUC(0-inf) in series [4] was 1790 ng·h/mL.
